In ChEMBL document CHEMBL1145853, “Design, synthesis, and biological evaluation of cytotoxic 11-alkenylindenoisoquinoline topoisomerase I inhibitors and indenoisoquinoline-camptothecin hybrids” (2003):

What was measured:
MDA-MB-435 = test: Cytotoxic concentration against human breast MDA-MB-435 cell line growth inhibition; format: functional
HOP-62 = test: Cytotoxic concentration against human lung HOP-62 cell line growth inhibition; format: functional
UACC-62 = test: Cytotoxic concentration against human melanoma UACC-62 cell line growth inhibition; format: functional
DU-145 = test: Cytotoxic concentration against human prostate DU-145 cell line growth inhibition; format: functional
HCT-116 = test: Cytotoxic concentration against human colon HCT116 cell line growth inhibition; format: functional
SF-539 = test: Cytotoxic concentration against human CNS SF-539 cell line growth inhibition; format: functional
SN12C = test: Cytotoxic concentration against human renal SN12C cell line growth inhibition; format: functional
[1] = target: T1, DNA topoisomerase 1 (Homo sapiens) (UniProt P11387); test: Activity to produce DNA topoisomerase I-mediated DNA cleavage at concentration up to 10 uM
T1 sequence (whole entry): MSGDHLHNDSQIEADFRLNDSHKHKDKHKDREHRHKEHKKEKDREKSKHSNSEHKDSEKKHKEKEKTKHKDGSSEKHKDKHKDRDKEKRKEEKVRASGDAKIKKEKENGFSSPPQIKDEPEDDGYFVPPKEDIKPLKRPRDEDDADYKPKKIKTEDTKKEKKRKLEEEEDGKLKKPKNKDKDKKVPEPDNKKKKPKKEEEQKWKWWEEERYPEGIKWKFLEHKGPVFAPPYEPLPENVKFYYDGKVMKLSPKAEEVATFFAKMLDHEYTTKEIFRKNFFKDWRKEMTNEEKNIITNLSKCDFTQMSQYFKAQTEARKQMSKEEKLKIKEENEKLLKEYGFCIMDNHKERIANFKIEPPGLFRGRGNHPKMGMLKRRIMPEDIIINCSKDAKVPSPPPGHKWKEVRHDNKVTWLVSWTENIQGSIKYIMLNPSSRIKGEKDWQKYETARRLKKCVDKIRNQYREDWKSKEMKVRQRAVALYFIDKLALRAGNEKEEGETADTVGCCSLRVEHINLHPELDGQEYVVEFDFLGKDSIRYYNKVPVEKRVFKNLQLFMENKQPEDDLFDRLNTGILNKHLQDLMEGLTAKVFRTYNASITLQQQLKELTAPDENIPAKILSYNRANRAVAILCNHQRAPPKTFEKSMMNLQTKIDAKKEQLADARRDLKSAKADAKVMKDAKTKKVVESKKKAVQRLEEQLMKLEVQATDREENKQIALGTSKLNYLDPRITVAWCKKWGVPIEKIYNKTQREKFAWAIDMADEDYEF
Procedure, shortened: (§1)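 Human recombinant top1, purified from baculovirus, was incubated for 30 min at 22 °C with the drug at up to 10 μM. The substrate was a 161 bp PvuII/HindIII fragment of pBluescript SK(-), 3'-end-labeled at the HindIII site by Klenow fill-in with [α-32P]dGTP, about 50 000 dpm per reaction. Reactions were stopped with SDS (0.5% final) and run on denaturing 16% polyacrylamide/7 M urea gels. Cleavage was scored semiquantitatively.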

OVCAR-3 = test: Cytotoxic concentration against human ovarian OVCAR-3 cell line growth inhibition; format: functional
Cancer cell lines = test: Mean graph midpoint for growth inhibition of all human cancer cell lines; format: functional
[2] = target: T1, DNA topoisomerase 1 (Homo sapiens); test: Activity to produce DNA topoisomerase I-mediated DNA cleavage at concentration up to 10 uM; +++, greater activity than the parent compound 2; procedure, shortened: as §1
[3] = target: T1, DNA topoisomerase 1 (Homo sapiens); test: Activity to produce DNA topoisomerase I-mediated DNA cleavage at concentration up to 10 uM; +, indicates weak activity; procedure, shortened: as §1

COc1cc2c3c(n(C)c(=O)c2cc1OC)-c1cc2c(cc1/C3=C\CCCBr)OCO2
GI50 (MDA-MB-435): > 100 µM
GI50 (HOP-62): 19.4 µM
GI50 (UACC-62): 11.4 µM
GI50 (DU-145): 67.8 µM
GI50 (HCT-116): 37.8 µM
GI50 (SF-539): 30 µM
GI50 (SN12C): > 100 µM
Activity [1]: 0
GI50 (OVCAR-3): 58.1 µM

COc1cc2c3c(n(C)c(=O)c2cc1OC)-c1cc2c(cc1/C3=C/CCCCCBr)OCO2
MGM (Cancer cell lines): 7.8 µM

COc1cc2c3c(n(C)c(=O)c2cc1OC)-c1cc2c(cc1/C3=C/CCN)OCO2
GI50 (MDA-MB-435): 1.8 µM
GI50 (HOP-62): 0.071 µM
GI50 (UACC-62): 0.2 µM
GI50 (DU-145): 0.37 µM
GI50 (HCT-116): 0.028 µM
GI50 (SF-539): 0.42 µM
MGM (Cancer cell lines): 0.34 µM
GI50 (SN12C): 0.58 µM
Activity [2]: greater activity than compound 2
GI50 (OVCAR-3): 0.56 µM

COc1cc2c3c(n(C)c(=O)c2cc1OC)-c1cc2c(cc1/C3=C\CCCCl)OCO2
GI50 (MDA-MB-435): > 100 µM
GI50 (SN12C): > 100 µM
Activity [3]: Weak activity

COc1cc2cc3n(c(=O)c2cc1OC)Cc1cc2ccccc2nc1-3 [DIMETHOXYAROMATHECIN]
GI50 (MDA-MB-435): > 100 µM
GI50 (HOP-62): > 100 µM
GI50 (UACC-62): > 100 µM
GI50 (DU-145): > 100 µM
GI50 (HCT-116): 57.3 µM
GI50 (SF-539): > 100 µM
GI50 (SN12C): > 100 µM
Activity [3]: indicates weak activity
GI50 (OVCAR-3): > 100 µM

COc1cc2c3c(n(C)c(=O)c2cc1OC)-c1cc2c(cc1/C3=C\CCCCBr)OCO2
GI50 (MDA-MB-435): > 100 µM
GI50 (UACC-62): > 100 µM
GI50 (SN12C): > 100 µM
GI50 (OVCAR-3): > 100 µM

COc1cc2c3c(n(C)c(=O)c2cc1OC)-c1cc2c(cc1/C3=C/CCCI)OCO2
GI50 (MDA-MB-435): 5.2 µM
GI50 (HOP-62): 27.6 µM
GI50 (UACC-62): 3.5 µM
GI50 (DU-145): 28.7 µM
GI50 (HCT-116): 0.56 µM
GI50 (SF-539): 4.3 µM
GI50 (SN12C): 8.8 µM
Activity [1]: 0
GI50 (OVCAR-3): 22.8 µM

O=c1c2ccccc2cc2n1Cc1cc3ccccc3nc1-2 [ROSETTACIN]
GI50 (MDA-MB-435): 41.8 µM
GI50 (HOP-62): 68.2 µM
GI50 (UACC-62): 97.2 µM
GI50 (DU-145): > 100 µM
GI50 (HCT-116): 32.7 µM
GI50 (SF-539): 66.7 µM
GI50 (SN12C): > 100 µM
GI50 (OVCAR-3): 39.8 µM

COc1cc2c3c(n(C)c(=O)c2cc1OC)-c1cc2c(cc1C3=O)OCO2
GI50 (MDA-MB-435): 96 µM
GI50 (HOP-62): 1.3 µM
GI50 (UACC-62): 4.2 µM
GI50 (DU-145): 37 µM
GI50 (HCT-116): 35 µM
GI50 (SF-539): 41 µM
MGM (Cancer cell lines): 20 µM
GI50 (SN12C): 68 µM
